Rows were chosen to be rich in hits. Some 2.5% of all compounds tested hit in one or more screens of this group.
Bfl-1 A1 inh: caspase 3/7 activation in MEF A1-2A-BIM cells, primary screen, A1 inhibitor project, cell-based, luminescence, HTS. Caspase-Glo 3/7 luminescence, 3 h; percent of clofoctol response, vehicle zero. caspase activation, % (test concentration not listed). 330,000 tested, 0.066% active. AID 2462, 2010;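 active means over half of replicate activation scores above 10%, or exactly half above 10 with the replicate mean above 10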
MC4R antagonist: MC4R antagonists of cAMP signaling, primary screen, cell-based, TR-FRET, antagonist arm of biased-ligand search; Melanocortin receptor 4 (Homo sapiens), P32245; MC4R-expressing cells, MTII-stimulated cAMP, LANCE TR-FRET; inhibition, % at 6.5 µM; 360,000 tested, 0.48% active; AID 540295, 2011;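 active means inhibition above its plate's cutoff, the mean of tested wells on that plate plus 3 SD, cut at about 29% in these data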;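 further: 0% = Melanotan II alone and 100% = Melanotan II plus saturating MCL0020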
Target sequence (P32245 whole entry, looked up): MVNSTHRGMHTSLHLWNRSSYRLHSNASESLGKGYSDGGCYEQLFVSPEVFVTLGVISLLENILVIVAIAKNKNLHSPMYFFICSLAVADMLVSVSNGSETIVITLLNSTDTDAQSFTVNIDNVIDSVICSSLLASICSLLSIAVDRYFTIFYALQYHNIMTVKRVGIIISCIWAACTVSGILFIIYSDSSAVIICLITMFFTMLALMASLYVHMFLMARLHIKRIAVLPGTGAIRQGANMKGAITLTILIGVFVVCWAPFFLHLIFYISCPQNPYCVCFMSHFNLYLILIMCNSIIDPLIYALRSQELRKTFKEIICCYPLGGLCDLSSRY
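Assay system: U2OS-MC4R stable cell line; Also added: Melanotan II; Technique: Eu-cAMP/anti-cAMP TR-FRET, emission 671 nm; Times: 30-min compound, 1-h challenge, 1-h detection, room temperature.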
NTR1 agonist: agonists of human NTR1, primary screen, imaging, U2OS cells, beta-arrestin-GFP, high content. Neurotensin receptor type 1 (Homo sapiens), P30989. NTR1-U2OS beta-arrestin-GFP spot imaging, agonist mode. activation, % at 20 µM. 330,000 tested, 0.17% active;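 active means activation at or above 40% of the spot to cytoplasm intensity ratio, with at least 20 cells analyzed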;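 further: 0% = DMSO without peptide and 100% = 100 nM NTR1 peptide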
Granule exo inh: LAMP-1 surface exposure blockers, TALL-104 cells – cell-based, flow cytometry, MLPCN library, primary screen; TALL-104 LAMP-1 surface exposure; cells stimulated with thapsigargin and PMA; inhibition, % at 10 µM; 360,000 tested, 0.66% active; AID 651702, 2012;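 active means inhibition above about 55%, limit read from the data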
sPLA2-III inh: human group III sPLA2 inhibitors, primary screen, biochemical, QFRET, BODIPY PC-A2 liposome substrate | Group 3 secretory phospholipase A2 (Homo sapiens), Q9NZ20 | QFRET BODIPY PC-A2 liposome hydrolysis, fluorescence | inhibition, % at 12.2 µM | 370,000 tested, 0.56% active | AID 743126, 2013;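 active means inhibition above mean plus 3 SD of compounds lying within the high and low control bounds, cut at about 19% in these data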;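 further: 0% = median of test compound wells and 100% = no enzyme DMSO wells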
MC4R barr agon: MC4R agonists recruiting beta-arrestin, primary screen, cell-based, luminescence, agonist arm of biased-ligand search | U2OS MC4R beta-arrestin complementation; percent of melanotan II response, DMSO zero | 360,000 tested, 0.98% active | activation, % at 8.9 µM | Melanocortin receptor 4 (Homo sapiens), P32245;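 active means activation above a per-plate cutoff, the mean activation of sample wells on that plate plus 3 SD, cut at about 8% in these data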
* marks the source's active call; other numbers are inactive results; u = inconclusive; x = no result shown; ! = a repeat was not active.

SMILES	Bfl-1 A1 inh	MC4R antagonist	NTR1 agonist	Granule exo inh	sPLA2-III inh	MC4R barr agon
COc1cc(NC(=O)COc2c(C)cc(C)cc2[N+](=O)[O-])c(OC)cc1Cl	0	7	2	-7	2	8.4*
N#Cc1c(-c2ccc(Br)cc2)cc(-c2cccnc2)nc1N	0	7	1	-2	8	-1
O=S(=O)(NC1CC1)c1ccc(S(=O)(=O)N2CCCC3(CCCCC3)C2)cc1	0	10	2	0	-6	9.8*
O=S(=O)(c1ccc(C(F)(F)F)cc1)N1CCCc2nc(-c3ccc(F)cc3)ccc21	x	x	x	x	0	x
CCCCN1/C(=C/c2ccc3ccccc3[n+]2CC)Sc2ccccc21	x	-14	-5	74*	x	0
CC(=NNc1nc2ccccc2o1)c1cc2ccccc2cn1	x	5	x	101*	-14	-1
CNC[C@H](CC1CCCCC1)NC[C@H](Cc1ccccc1)NCCC12CC3CC(CC(C3)C1)C2	0	27	5	-4	10	26*
CC(=O)N1c2ccccc2C(=O)NCC1C(=O)NC(C)(C)C (stereo not given)	x	x	x	x	9	x
CCOc1ccc(C(=O)Cc2cc(OC)c(OC)cc2[N+](=O)[O-])cc1	0	-3	2	-3	1	12*
Clc1ccc(CN2CCN(N=Cc3c4ccccc4cc4ccccc34)CC2)cc1	x	x	x	x	2	x
O=C(OCc1ccccc1)N1CCC2CC1c1cc(N3CCN(C(=S)NCCc4ccccc4)CC3)ccc12 (stereo not given)	x	x	x	1	-1	x
Cc1cc(C)n2nc(N)c(N=Nc3ccc4c(c3)OCO4)c2n1	-9	-16	3	-8	2	8.6*
O=C(Nc1ccc(Cl)cc1)c1ccc(CN2CCc3ccccc3C2)cc1	-2	3	7	4	20*	2
CCOC(=O)C1(CCOc2ccccc2)CCN(Cc2ccncc2)CC1	0	-1	-1	-1	-5	-2
CCCCNS(=O)(=O)CC1NCc2ccccc21 (stereo not given)	x	x	x	x	8	x
N#CCc1ccc(NC(=O)c2ccc(CN3CCc4ccccc4C3)cc2)cc1	0	8	0	5	-9	-1
CCC(C)Sc1cccc(-c2nc3cc(C)ccn3c2NC2CCCCC2)c1 (stereo not given)	x	20	-1	57*!	17	4
Cc1cccc(N/N=C/c2ccc(C)s2)c1	-2	4	2	61*	16	-1
S=C(NCc1ccccc1)Nc1ccc2cn[nH]c2c1	0	8	0	-2	8	-1
CCCCn1c(NS(=O)(=O)c2ccccc2)c(S(=O)(=O)c2ccc(C)cc2)c2nc3ccccc3nc21	u	-14	x	-2	27*	7
Cc1cc(N=O)c(C)cc1O	x	-8	x	-6	2	-1
COc1ccc(OC)c(/C=C/C(=O)OCC(=O)NC2CCCCCCC2)c1	1	6	0	6	0	-1
Cn1c(SCC(=O)Nc2ccccc2)nnc1-c1ccc(NC(=O)CCc2ccccc2)cc1	0	0	7	-3	-5	9.3*
O=C(OCc1ccc(Br)cc1)c1ccncc1	0	-6	0	-8	5	0
CC(=O)Nc1cc(-c2cccc(F)c2)cn2c(-c3ccccc3)cnc12	x	0	x	48	-4	9.4*
CC1CC(=O)c2c(cc3c(-c4c(O)cc(O)c5c(O)c6c(cc45)OC(C)CC6=O)c(O)cc(O)c3c2O)O1 (stereo not given)	0	65*	32	8	x	-2
CCOC(=O)c1nc(C)nc(Sc2n[nH]c(-c3cc(Cl)cc(Cl)c3)n2)c1C	0	1	1	-12	-11	1
CCc1cc(-c2[nH]ncc2-c2ccc(OC)cc2)c(O)cc1O	4	4	18	10	-28	-1
